FLuc inhib CS = counter-screen for luciferase assay inhibitors: firefly luciferase inhibition. P08659. ATPLite firefly luciferase biochemical luminescence, 10 min. inhibition, % at 10 µM. 200,000 compounds, 1.5% hits. AID 1006;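 active = inhibition above about 50% when tested at 10 µM, limit read from the data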
Target sequence (P08659 whole entry, looked up): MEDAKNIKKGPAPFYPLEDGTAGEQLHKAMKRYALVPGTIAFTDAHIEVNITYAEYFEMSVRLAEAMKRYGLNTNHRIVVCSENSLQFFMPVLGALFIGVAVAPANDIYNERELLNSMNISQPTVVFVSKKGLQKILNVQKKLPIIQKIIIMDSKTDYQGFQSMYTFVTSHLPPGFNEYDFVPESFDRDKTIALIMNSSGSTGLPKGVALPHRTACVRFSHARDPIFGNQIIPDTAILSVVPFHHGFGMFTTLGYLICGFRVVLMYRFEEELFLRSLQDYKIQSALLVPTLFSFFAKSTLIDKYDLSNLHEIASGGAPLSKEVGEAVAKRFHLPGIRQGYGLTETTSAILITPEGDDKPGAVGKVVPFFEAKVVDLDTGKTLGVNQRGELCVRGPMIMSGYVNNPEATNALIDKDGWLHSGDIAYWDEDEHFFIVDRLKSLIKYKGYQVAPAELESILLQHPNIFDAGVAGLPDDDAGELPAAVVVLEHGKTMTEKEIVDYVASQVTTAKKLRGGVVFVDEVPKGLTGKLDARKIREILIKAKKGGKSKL
PPC-1+TRAIL kill = compounds killing PPC-1 cancer cells with TRAIL present (potentiator screen, no TRAIL-free arm). 220,000 compounds, 0.41% hits. PPC-1 cells + TRAIL, ATPLite viability luminescence. cell killing (% activity), % at 4 µM or 5 µM;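 active = cell killing above 50% in the first pass at 4 µM, then a duplicate retest at 5 µM averaging 50% or more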;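 note: plate controls were cells with TRAIL plus DMSO for no effect and medium-only wells lacking cells for full effect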
TRAIL sens C8 = caspase-8 TRAIL sensitization; 360,000 compounds, 1% hits; inhibition (viability loss, TRAIL sensitization), % at 10 µM; NB7+C8 cells + TRAIL, ATPlite viability luminescence;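 active = compounds causing at least 50% loss of cell viability in the single-dose screen, relative to plate controls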
FLuc act counter = affects firefly luciferase, flagging false hits in luciferase stimulation screens; P08659; ATPlite luciferase biochemical, luminescence, 10 min; 0 = ATP-free wells, 1 = DMSO control; activation factor at 10 µM; 200,000 tested, under 10 active; AID 1027;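 active = luciferase activation factor, scaled between plate controls, of at least 2 with compound at 10 µM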
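Material: Luciferase/luciferin reagent mix; Doses: test compounds dosed from 2 mM stocks in 100% DMSO; Schedule: 10 min incubation after luciferase reagent addition, room temperature; Measured by: luminescence from luciferase reaction; Read-out: luminescence gain marking luciferase activators.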
* hit, by the source's call. Most compounds without a hit are left out; they make up all but 1.5% or so of the library.

For CC(C)C[C@@H]1NC(=O)[C@H](Cc2ccccc2)N(C)C(=O)[C@H](C)NC(=O)c2ccccc2NC(=O)[C@H](Cc2ccc(O)cc2)N(C)C1=O the results were PPC-1+TRAIL kill 6 and TRAIL sens C8 25.
For O=C(CCl)N(CCc1ccccc1)CCc1ccccc1 the results were TRAIL sens C8 95*.
O=C(/C=C/c1ccccc1)NC(NC(=S)Nc1ccc(Cl)cc1)C(Cl)(Cl)Cl (stereo unspecified) was read as FLuc inhib CS -5, PPC-1+TRAIL kill -18, TRAIL sens C8 52* and FLuc act counter 1.1.
`CCc1nnc(NC(=O)c2nc(S(=O)(=O)Cc3ccc(C)cc3)ncc2Cl)s1` gave TRAIL sens C8 95*.
Screening COc1ccc2cc(-c3ccccc3)ncc2c1 returned TRAIL sens C8 62*.
`O=C(NC1=NCCS1)c1cc(-c2ccc(-c3ccccc3)cc2)nc2ccccc12` gave FLuc inhib CS 73*, PPC-1+TRAIL kill 45, TRAIL sens C8 65* and FLuc act counter 0.3.
Cc1ccc(C(=O)Nc2cccc(C(=O)N3CCOCC3)c2)cc1Cl was read as TRAIL sens C8 9.
c1cn2cc(-c3ccc4c(c3)OCO4)nc2s1 was read as FLuc inhib CS 78*, PPC-1+TRAIL kill 46, TRAIL sens C8 44 and FLuc act counter 0.2.
Screening CN(C)c1ccc(/C=N/N=C/c2ccccc2O)cc1 returned FLuc inhib CS 37, PPC-1+TRAIL kill 16, TRAIL sens C8 23 and FLuc act counter 0.6.
For COC(=O)C1=C(C(=O)OC)[C@@H]2N(C)c3ccccc3[C@@]23C[C@@H](C(=O)OC)N(C(=O)c2cccs2)C3=N1 the results were PPC-1+TRAIL kill 18 and TRAIL sens C8 10.
`COc1ccc(-c2nc3ccccn3c2C=O)cc1` gave FLuc inhib CS 61*, PPC-1+TRAIL kill 34, TRAIL sens C8 41 and FLuc act counter 0.4.
Screening COc1ccccc1[C@@]1(C)ON(c2ccccc2C(F)(F)F)C1=O returned TRAIL sens C8 29.
Screening O=C1CC(NS(=O)(=O)c2ccccc2F)CN1c1ccc2c(c1)OCCO2 (stereo unspecified) returned TRAIL sens C8 8.
Cc1ccc(C(=O)Nc2ncc(Cc3ccccc3)s2)o1 was read as FLuc inhib CS 80*, PPC-1+TRAIL kill 32, TRAIL sens C8 57* and FLuc act counter 0.2.
For N#C/C(=C\c1cccs1)C(=O)Nc1nccs1 the results were FLuc inhib CS 75*, PPC-1+TRAIL kill 21, TRAIL sens C8 6 and FLuc act counter 0.3.
CCC(C)C(NC(=O)c1ccccc1)C(=O)Nc1ccc(S(=O)(=O)Nc2cc(C)nc(C)n2)cc1 (stereo unspecified) was read as TRAIL sens C8 -15.
For CCCc1sc(N/N=C/c2ccccn2)nc1-c1ccc(F)cc1 the results were FLuc inhib CS -4, PPC-1+TRAIL kill -4, TRAIL sens C8 5 and FLuc act counter 1.
`CC(C)Cc1ccc(C(C)CC2=CCC(CN(C)C)C2=O)cc1` (stereo unspecified) gave TRAIL sens C8 91*.
Screening Clc1cccc(/C=N/Nc2ncnc3ccccc23)c1 returned FLuc inhib CS 34, PPC-1+TRAIL kill -4, TRAIL sens C8 16 and FLuc act counter 0.7.
For O=C1/C(=C/c2cccs2)Sc2ccccc21 the results were FLuc inhib CS 68*, PPC-1+TRAIL kill 11, TRAIL sens C8 0 and FLuc act counter 0.3.
Screening Cc1ccc(-c2ccc(SCC(=O)Nc3ccc4c(c3)OCCO4)nn2)cc1 returned FLuc inhib CS 57*, PPC-1+TRAIL kill 39, TRAIL sens C8 40 and FLuc act counter 0.4.
`O=C(COC(=O)C1CCC(N2C(=O)C3C4CCC(C4)C3C2=O)CC1)c1ccc(F)cc1` (stereo unspecified) gave TRAIL sens C8 13.
For CC(=O)c1ccc(NC(=O)Nc2ccccc2)cc1 the results were FLuc inhib CS 35, PPC-1+TRAIL kill 40, TRAIL sens C8 60* and FLuc act counter 0.6.
Cc1cccc(-c2nnc(-c3cccc4ccccc34)o2)c1 was read as TRAIL sens C8 30.
`O=C(CN1CCCCC1)Nc1ccc(S(=O)(=O)c2ccc(NC(=O)CN3CCCCC3)cc2)cc1` gave TRAIL sens C8 2.
For Cc1cc(C(=O)NC2CCCCC2)c(C)n1-c1ccc(F)cc1 the results were FLuc inhib CS 51*, PPC-1+TRAIL kill 6, TRAIL sens C8 21 and FLuc act counter 0.5.
Screening CCc1cc2c(=O)[nH]c(-c3ccccn3)nc2s1 returned FLuc inhib CS 37, PPC-1+TRAIL kill 60*, TRAIL sens C8 53* and FLuc act counter 0.6.
For O=C(CCl)N(c1ccccc1)c1ccccc1 the results were FLuc inhib CS -4, PPC-1+TRAIL kill -6, TRAIL sens C8 94* and FLuc act counter 1.
For Cn1c(=O)c2cc(NC(=O)NCc3ccccc3)ccc2n1C/C=C/c1ccccc1 the results were TRAIL sens C8 15.
Screening Cc1ccc(C(=O)NCCc2csc(C)n2)cc1 returned FLuc inhib CS 58*, PPC-1+TRAIL kill 39, TRAIL sens C8 39 and FLuc act counter 0.4.
Cc1ccnc(NC(=O)c2ccc3c(c2)C(=O)N(CC2CCCO2)C3=O)c1 (stereo unspecified) was read as FLuc inhib CS 56*, PPC-1+TRAIL kill 28, TRAIL sens C8 7 and FLuc act counter 0.4.
COc1ccc(OCC(=O)N/N=C/c2ccncc2)cc1 was read as FLuc inhib CS 12, PPC-1+TRAIL kill -11, TRAIL sens C8 2 and FLuc act counter 0.9.
CCOC(=O)N1CCN(C(=O)CSc2ccc(-c3ccc(OC)c(OC)c3)nn2)CC1 was read as FLuc inhib CS 28, PPC-1+TRAIL kill 14, TRAIL sens C8 9 and FLuc act counter 0.7.
Cc1cccc(NC(=O)c2ccc3c(c2)OCCO3)c1 was read as TRAIL sens C8 87*.
Screening Cc1csc(NC(=O)c2oc3ccccc3c2C)n1 returned TRAIL sens C8 14.
For COCCCN(Cc1cccs1)S(=O)(=O)c1csc(C(N)=O)c1 the results were TRAIL sens C8 6.
CCCCCCN(C(=O)CCl)c1ccccc1 was read as PPC-1+TRAIL kill 22 and TRAIL sens C8 96*.
Screening Cc1ccc(Cl)cc1N1CCN(S(=O)(=O)c2c(C)[nH]c(C)c2C(=O)N2CCCCC2)CC1 returned TRAIL sens C8 -23.
For Cc1ccc(C2=C(O)c3ccccc3C(=O)C2=O)cc1 the results were TRAIL sens C8 2.
Screening CCc1nnc(NC(=O)c2nc(S(=O)(=O)Cc3ccccc3)ncc2Cl)s1 returned TRAIL sens C8 94*.
Screening CC(C)c1ccc(C(=O)NC2=NCCS2)cc1 returned FLuc inhib CS 84*, PPC-1+TRAIL kill 46, TRAIL sens C8 70* and FLuc act counter 0.2.
Cc1ccc(C(=O)c2cc3ccccc3o2)cc1C was read as FLuc inhib CS 28, PPC-1+TRAIL kill 6, TRAIL sens C8 11 and FLuc act counter 0.7.
For Cc1ccc(C(=O)O/N=C(\N)c2ccccn2)c(Cl)c1 the results were TRAIL sens C8 91*.

Source: PubChem (Sanford-Burnham Center for Chemical Genomics)
